In one test the target is D(2) dopamine receptor (Bos taurus, UniProt P20288). As to the kind of experiment: Binding affinity of compound for Dopamine receptor D2 using [3H]N-0437.
A further test has as its target D(1A) dopamine receptor (Bos taurus, UniProt Q95136). Briefly: Binding affinity of compound for Dopamine receptor D1 using [3H]-SCH- 23390. The essentials:
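Rat striatal membranes; inhibition of 0.20 nM [3H]SCH23390 binding at D1 sites, following Hyttel et al. Ki in nM, n = 3, SEM < 10%.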

Test [1] has as its system Rattus norvegicus. As to the kind of experiment: Total full contralateral turn in rat was observed at a dose of 1.0 mg kg-1 administered perorally. Type of test: functional. As to conditions: route oral.
Test [2] concerns Rattus norvegicus. Briefly: Total full contralateral turn in rat was observed at a dose of 0.3 mg kg-1 administered perorally. It is filed as functional. To be noted: route oral.
Test [3] deals with Rattus norvegicus. Briefly: Total full contralateral turn in rat was observed at a dose of 0.1 mg kg-1 administered perorally. Type of test: functional. As to conditions: route oral.

The values that follow come from ChEMBL document CHEMBL1145966, “Orally active analogues of the dopaminergic prodrug 6-(N,N-di-n-propylamino)-3,4,5,6,7,8-hexahydro-2H-naphthalen-1-one: synthesis and pharmacological activity” (J Med Chem, 2003).

Molecules are shown by their SMILES.

Sequence of D(1A) dopamine receptor (Q95136 whole entry): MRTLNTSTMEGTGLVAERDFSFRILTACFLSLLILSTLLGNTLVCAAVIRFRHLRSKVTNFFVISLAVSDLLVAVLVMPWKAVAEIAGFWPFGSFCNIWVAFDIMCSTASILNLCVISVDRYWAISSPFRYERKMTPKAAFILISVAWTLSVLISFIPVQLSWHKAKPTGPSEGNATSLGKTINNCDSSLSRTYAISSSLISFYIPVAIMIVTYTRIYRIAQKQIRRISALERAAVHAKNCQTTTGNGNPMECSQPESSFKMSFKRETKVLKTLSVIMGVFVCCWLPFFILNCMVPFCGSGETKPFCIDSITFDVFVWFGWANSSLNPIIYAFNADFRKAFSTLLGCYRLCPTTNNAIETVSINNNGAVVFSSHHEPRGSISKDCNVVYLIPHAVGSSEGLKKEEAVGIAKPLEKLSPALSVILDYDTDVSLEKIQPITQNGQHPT
Sequence of D(2) dopamine receptor (P20288 whole entry): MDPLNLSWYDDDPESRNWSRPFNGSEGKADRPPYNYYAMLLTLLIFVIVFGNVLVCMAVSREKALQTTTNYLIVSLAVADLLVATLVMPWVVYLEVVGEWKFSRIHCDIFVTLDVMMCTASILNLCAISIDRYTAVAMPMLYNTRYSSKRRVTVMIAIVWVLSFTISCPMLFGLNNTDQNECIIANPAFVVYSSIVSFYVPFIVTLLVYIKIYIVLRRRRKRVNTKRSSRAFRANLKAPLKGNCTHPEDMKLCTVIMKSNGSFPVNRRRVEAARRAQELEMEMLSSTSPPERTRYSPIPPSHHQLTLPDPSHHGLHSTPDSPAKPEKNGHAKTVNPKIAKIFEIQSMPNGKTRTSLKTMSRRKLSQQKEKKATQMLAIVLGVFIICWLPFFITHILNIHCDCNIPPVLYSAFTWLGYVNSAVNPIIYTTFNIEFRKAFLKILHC

In the case of `CCCN(CCC)[C@@H]1Cc2cccc(O)c2C[C@H]1C`, the Ki on D(2) dopamine receptor was determined as 3 nM; on D(1A) dopamine receptor, 1.1 nM.
As for `CCCN(CCC)C1CCC2=C(C1)CC(C)(C)CC2=O` (racemic), the Total turns in the test on Rattus norvegicus [1] was 204; in the test with Rattus norvegicus [2] it was 23.
As to `CCCN(CC)C1CCC2=C(CCCC2=O)C1` (racemic), the Total turns in the test on Rattus norvegicus [3] is reported as 4840; with Rattus norvegicus [2] it was 8901.
Regarding `CCCN(CCc1cccs1)[C@H]1CCc2c(ccc(O)c2O)C1` (racemic), the Ki at D(2) dopamine receptor was determined as 6 nM; at D(1A) dopamine receptor it was 110 nM.
For `CCCN(CCc1cccs1)C1CCC2=C(CCCC2=O)C1` (racemic), the Total turns is 503 with Rattus norvegicus [1] and 262 in the test with Rattus norvegicus [3].
For `C#CCN(C)C1CCC2=C(CCCC2=O)C1` (racemic), the results for the Total turns in the test on Rattus norvegicus [3] and with Rattus norvegicus [2] were 713 and 513, respectively.
Taken in the same sequence, the figures for `CCCN(C)C1CCC2=C(CCCC2=O)C1` (racemic) were 2928 and 5740.
Take `CCCN(CCCF)C1CCC2=C(CCCC2=O)C1` (racemic): the Total turns with Rattus norvegicus [1] came to 7540; in the test on Rattus norvegicus [2], 5194.
`CCCN(CCC)[C@H]1CCC2=C(CCCC2=O)C1` (racemic): the results for the Total turns in the test on Rattus norvegicus [1], in the test with Rattus norvegicus [3] and in the test with Rattus norvegicus [2] were 8787, 2312 and 5354, respectively.
On to `CCCN(CCc1cccs1)[C@H]1CCc2c(O)cccc2C1` (racemic) [ROTIGOTINE], for which the values for the Ki at D(2) dopamine receptor and on D(1A) dopamine receptor were 15 nM and 500 nM, respectively.

As a reminder, the Ki is a dissociation constant, usually derived from enzyme kinetics or from competition with a known ligand. High values mean a looser hold on the target, low ones a stronger hold on the target.
